Results reported in ChEMBL document CHEMBL1828502, “Quinolinyl and quinolinyl N-oxide chalcones: synthesis, antifungal and cytotoxic activities” (Eur J Med Chem, 2011).
Converted amounts (≈) assume the structure as drawn.

How the values were obtained:
[1] = test system: Paracoccidioides brasiliensis; test: Antifungal activity against Paracoccidioides brasiliensis Pb18 by serial dilution method; assay type: functional
[2] = test system: Candida parapsilosis; test: Antifungal activity against Candida parapsilosis by two fold serial dilution method; assay type: functional; settings: Lodderomyces parapsilosis
In short: (§1)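 Broth microdilution MIC following CLSI M27-A2 with twofold serial dilutions; strains ATCC 18804 (C. albicans), ATCC 22019 (C. parapsilosis), ATCC 750 (C. tropicalis), ATCC 32608 (C. gattii), kept on Sabouraud dextrose agar at 4 °C. Amphotericin B and trimethoprim/sulfamethoxazole served as positive controls.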

[3] = test system: HL-60; test: Anticancer activity against human HL60 cells after 48 hrs by MTT assay; assay type: functional, cell-based
In short: (§2)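 HL60 and Jurkat leukemia lines plated at 50,000 and 100,000 cells/well respectively and pre-incubated 24 h at 37 °C, 5% CO2. Compounds dissolved in DMSO and tested over a concentration range of […] for 48 h. Viability read by MTT reduction (4 h), formazan dissolved in acidic isopropanol, OD 590 nm. Values normalized to 0.05% DMSO control; IC50 taken graphically from dose-effect curves. Triplicate, three separate days.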

[4] = test system: MCF7; test: Anticancer activity against human MCF7 cells after 48 hrs by sulforhodamine B assay; assay type: functional, cell-based
In short: (§3)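 Solid tumour lines from NCI (NCI colorimetric protocol), seeded and pre-incubated 24 h at 37 °C, 5% CO2, then exposed to compounds for 48 h. Proteins fixed with trichloroacetic acid, stained with sulforhodamine B, dye dissolved in 10 mM Tris, absorbance at 515 nm compared against initial-density control wells. IC50 from dose-response curves built with 1:2 serial dilutions; duplicate, repeated at least three times.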

[5] = test system: Candida tropicalis; test: Antifungal activity against Candida tropicalis after 2 days by broth microdilution method in presence of 1 M osmotic stabilizer sorbitol; assay type: functional; settings: 48 h
[6] = test system: Cryptococcus gattii species complex; test: Antifungal activity against Cryptococcus gattii by two fold serial dilution method; assay type: functional, Cryptococcus bacillisporus; in short: as §1
[7] = test system: Candida tropicalis; test: Antifungal activity against Candida tropicalis by two fold serial dilution method; assay type: functional; in short: as §1
[8] = test system: UACC-62; test: Anticancer activity against human UACC62 cells after 48 hrs by sulforhodamine B assay; assay type: functional, cell-based; in short: as §3
[9] = test system: TK-10; test: Anticancer activity against human TK10 cells after 48 hrs by sulforhodamine B assay; assay type: functional, cell-based; in short: as §3
[10] = test system: Jurkat; test: Anticancer activity against human Jurkat cells after 48 hrs by MTT assay; assay type: functional, cell-based; in short: as §2
[11] = test system: Candida albicans; test: Antifungal activity against Candida albicans by two fold serial dilution method; assay type: functional; in short: as §1
[12] = test system: Paracoccidioides brasiliensis; test: Antifungal activity against Paracoccidioides brasiliensis Pb18 after 10 days by broth microdilution method in presence of 1 M osmotic stabilizer sorbitol; assay type: functional; settings: 240 h
[13] = test system: Cryptococcus gattii species complex; test: Antifungal activity against Cryptococcus gattii by two fold serial dilution method after 3 days by broth microdilution method in presence of 1 M osmotic stabilizer sorbitol; assay type: functional, Cryptococcus bacillisporus; settings: 72 h
[14] = Homo sapiens, HL-60, 48 h, read-out: IC50
[15] = Homo sapiens, Jurkat, 48 h, read-out: IC50
[16] = Homo sapiens, MCF7, 48 h, read-out: IC50
[17] = Homo sapiens, UACC-62, 48 h, read-out: IC50
[18] = Homo sapiens, TK-10, 48 h, read-out: IC50

Row | Compound | MIC [1] [µg/mL] | MIC [2] [µg/mL] | IC50 [3, 14] [µg/mL] | IC50 ([4]; mcf7) | MIC [5] [µg/mL] | MIC [6] [µg/mL] | MIC [7] [µg/mL] | IC50 ([8]; uacc-62) | IC50 ([9]; tk-10) | IC50 ([10]; jurkat) | MIC [11] [µg/mL] | MIC [12] [µg/mL] | MIC [13] [µg/mL] | IC50 [10, 15] [µg/mL] | IC50 ([3]; hl-60) | IC50 [4, 16] [µg/mL] | IC50 [8, 17] [µg/mL] | IC50 [9, 18] [µg/mL]
1 | Cc1ccc(C(=O)/C=C/c2ccc3ncccc3c2)cc1 | 7.8 (≈ 28.5 µM) | > 500 | 8.28 (≈ 30.3 µM) | Not Active | > 31.2 | > 500 | > 500 | Not Active | Not Active | Not Active | > 500 | 7.8 | > 31.2 |  |  |  |  | 
2 | COc1ccc(C(=O)/C=C/c2ccc3c(ccc[n+]3C)c2)cc1.[I-] | 125 | 125 | 25.2 | Not Active | > 31.2 | 31.2 | 62.5 | Not Active | Not Active |  | 62.5 | > 31.2 | 62.5 | 11.9 |  |  |  | 
3 | O=C(/C=C/c1ccc2ncccc2c1)c1ccccc1 |  | > 500 |  |  |  | 125 (≈ 482 µM) | > 500 |  |  | Not Active | > 500 |  |  |  | Not Active | 1.1 (≈ 4.24 µM) | 3.83 (≈ 14.8 µM) | 7 (≈ 27 µM)
4 | COc1ccc(C(=O)/C=C/c2ccc3ncccc3c2)cc1 | 62.5 (≈ 216 µM) | > 500 | 12.6 (≈ 43.5 µM) |  |  | > 500 | > 500 |  | Not Active |  | > 500 |  |  | 19.6 (≈ 67.7 µM) |  | 0.19 (≈ 0.657 µM) | 22.5 (≈ 77.8 µM) | 
5 | O=C(/C=C/c1ccc2ncccc2c1)c1ccc([N+](=O)[O-])cc1 | 500 (≈ 1640 µM) | > 500 |  |  |  | > 500 | > 500 |  |  |  | > 500 |  |  |  |  |  |  | 
6 | O=C(/C=C/c1ccc2ncccc2c1)c1ccc(F)cc1 | 7.8 (≈ 28.1 µM) | > 500 | 20.8 (≈ 75 µM) |  | > 31.2 | 500 (≈ 1800 µM) | > 500 |  |  |  | > 500 | 7.8 | > 31.2 | 26.5 (≈ 95.6 µM) |  | 6.3 (≈ 22.7 µM) | 5.6 (≈ 20.2 µM) | 1 (≈ 3.61 µM)
7 | O=C(/C=C/c1ccc2ncccc2c1)c1ccc(Br)cc1 | > 500 | > 500 |  |  |  | > 500 | > 500 |  |  |  | > 500 |  |  |  |  |  |  | 
8 | O=C(/C=C/c1ccc2ncccc2c1)c1ccc(Cl)cc1 | 62.5 (≈ 213 µM) | > 500 | 8.8 (≈ 30 µM) |  |  | > 500 | > 500 | Not Active | Not Active |  | > 500 |  |  | 15 (≈ 51.1 µM) |  | 0.96 (≈ 3.27 µM) |  | 
9 | O=C(/C=C/c1ccc2c(ccc[n+]2[O-])c1)c1ccccc1 | 62.5 (≈ 227 µM) | > 500 | 4.9 (≈ 17.8 µM) | Not Active |  | 250 (≈ 908 µM) | > 500 | Not Active | Not Active | Not Active | > 500 |  |  |  |  |  |  | 
10 | Cc1ccc(C(=O)/C=C/c2ccc3c(ccc[n+]3[O-])c2)cc1 | 125 (≈ 432 µM) | > 500 | 20.3 (≈ 70.2 µM) |  |  | 500 (≈ 1730 µM) | > 500 |  |  |  | > 500 |  |  | 32.5 (≈ 112 µM) |  | 8.3 (≈ 28.7 µM) | 5.3 (≈ 18.3 µM) | 1 (≈ 3.46 µM)
11 | COc1ccc(C(=O)/C=C/c2ccc3c(ccc[n+]3[O-])c2)cc1 | 15.6 (≈ 51.1 µM) | > 500 | 14.8 (≈ 48.5 µM) |  | > 31.2 | > 500 | > 500 |  |  |  | > 500 | 15.6 | > 31.2 | 36.3 (≈ 119 µM) |  | 1.15 (≈ 3.77 µM) | 4.3 (≈ 14.1 µM) | 5.25 (≈ 17.2 µM)
12 | O=C(/C=C/c1ccc2c(ccc[n+]2[O-])c1)c1ccc([N+](=O)[O-])cc1 | 500 (≈ 1560 µM) | > 500 |  |  |  | > 500 | > 500 |  |  |  | > 500 |  |  |  |  |  |  | 
13 | O=C(/C=C/c1ccc2c(ccc[n+]2[O-])c1)c1ccc(F)cc1 | 1.9 (≈ 6.48 µM) | > 500 |  |  | > 31.2 | 62.5 (≈ 213 µM) | > 500 |  |  |  | > 500 | 1.9 | > 31.2 | 71.9 (≈ 245 µM) | Not Active | 4.3 (≈ 14.7 µM) | 2.75 (≈ 9.38 µM) | 0.19 (≈ 0.648 µM)
14 | O=C(/C=C/c1ccc2c(ccc[n+]2[O-])c1)c1ccc(Br)cc1 | 62.5 (≈ 176 µM) | > 500 | 2.6 (≈ 7.34 µM) |  |  | 62.5 (≈ 176 µM) | > 500 |  |  |  | > 500 |  |  | 65.5 (≈ 185 µM) |  | 6.6 (≈ 18.6 µM) | 4.7 (≈ 13.3 µM) | 1.1 (≈ 3.11 µM)
15 | O=C(/C=C/c1ccc2c(ccc[n+]2[O-])c1)c1ccc(Cl)cc1 | 15.5 (≈ 50 µM) | > 500 | 33.8 (≈ 109 µM) |  | > 31.2 | 250 (≈ 807 µM) | > 500 |  |  |  | > 500 | 15.6 | > 31.2 | 4.9 (≈ 15.8 µM) |  | 6.6 (≈ 21.3 µM) | 4.9 (≈ 15.8 µM) | 1.7 (≈ 5.49 µM)
16 | C[n+]1cccc2cc(/C=C/C(=O)c3ccccc3)ccc21.[I-] | 500 | > 500 |  | Not Active |  | 31.2 | 125 | Not Active | Not Active | Not Active | > 500 |  |  |  | Not Active |  |  | 
17 | Cc1ccc(C(=O)/C=C/c2ccc3c(ccc[n+]3C)c2)cc1.[I-] | 62.5 | > 500 |  | Not Active | 62.5 | 7.8 | 15.6 | Not Active | Not Active | Not Active | 125 | > 31.2 | 15.5 |  | Not Active |  |  | 
18 | C[n+]1cccc2cc(/C=C/C(=O)c3ccc([N+](=O)[O-])cc3)ccc21.[I-] | 250 | > 500 |  | Not Active | > 31.2 | 31.2 | 250 | Not Active | Not Active | Not Active | > 500 | > 31.2 | 62.5 |  | Not Active |  |  | 
19 | C[n+]1cccc2cc(/C=C/C(=O)c3ccc(F)cc3)ccc21.[I-] |  | > 500 |  | Not Active | > 31.2 | 15.6 | 62.5 | Not Active | Not Active | Not Active | 500 | > 31.2 | 62.5 |  | Not Active |  |  | 
20 | C[n+]1cccc2cc(/C=C/C(=O)c3ccc(Br)cc3)ccc21.[I-] | 31.2 | 125 |  | Not Active | 15.6 | 7.8 | 15.6 | Not Active | Not Active |  | 250 | 31.2 | 7.8 | 7.3 | Not Active |  |  | 
21 | C[n+]1cccc2cc(/C=C/C(=O)c3ccc(Cl)cc3)ccc21.[I-] | 125 | > 500 | 9.9 | Not Active | 31.2 | 15.6 | 31.2 | Not Active | Not Active |  | 500 | > 31.2 | 15.6 | 4.9 |  |  |  | 
22 | C[C@@H]1[C@H](O)[C@@H](C)/C=C/C=C/C=C/C=C/C=C/C=C/C=C/[C@H](O[C@@H]2O[C@H](C)[C@@H](O)[C@H](N)[C@@H]2O)C[C@@H]2O[C@](O)(C[C@@H](O)C[C@@H](O)[C@H](O)CC[C@@H](O)C[C@@H](O)CC(=O)O[C@H]1C)C[C@H](O)[C@H]2C(=O)O [AMPHOTERICIN B] | 0.006 (≈ 0.00649 µM) | 0.5 (≈ 0.541 µM) |  |  |  | 1.2 (≈ 1.3 µM) | 0.25 (≈ 0.271 µM) |  |  |  | 1 (≈ 1.08 µM) |  |  |  |  |  |  | 
23 | COc1cc([C@@H]2c3cc4c(cc3[C@@H](O[C@@H]3O[C@@H]5CO[C@@H](C)O[C@H]5[C@H](O)[C@H]3O)[C@H]3COC(=O)[C@H]23)OCO4)cc(OC)c1O [ETOPOSIDE] |  |  | 0.47 (≈ 0.799 µM) |  |  |  |  |  |  |  |  |  |  | 2.8 (≈ 4.76 µM) |  | 0.03 (≈ 0.051 µM) | 1.4 (≈ 2.38 µM) | 20.4 (≈ 34.7 µM)
